Measured values of several laboratories.
F2: Prothrombin (F2, Homo sapiens, UniProt P00734)
gag-pol protease: Gag-Pol polyprotein, protease (gag-pol, Human immunodeficiency virus type 1 group M subtype B, UniProt P04585)
KCNH2: Voltage-gated inwardly rectifying potassium channel KCNH2 (KCNH2, Homo sapiens, UniProt Q12809)
CES1: Liver carboxylesterase 1 (CES1, Homo sapiens, UniProt P23141)

NCCCCNCCCN
Kd (tlpQ (Pseudomonas aeruginosa, UniProt Q9I0I4); binding, ITC): 120 nM

N=C(N)NCCC[C@H](NC(=O)[C@H](Cc1ccccc1)NC(=O)[C@H](CCC(N)=O)NC(=O)OCc1ccccc1)C(=O)c1nccs1
Ki (F2; cell-free assay): 994 nM

CN1CCC(CNc2ccc3ncc(-c4cccc(OC(F)(F)F)c4)n3n2)CC1
IC50 (3',5'-cyclic-AMP phosphodiesterase 4D (PDE4D, Homo sapiens, UniProt Q08499); enzyme activity, inhibitor): 5040 nM

COc1ccc(S(=O)(=O)N(CC(C)C)C[C@@H](O)[C@H](Cc2ccccc2)NC(=O)O[C@H]2CCC[C@@]23CCO[C@@H](c2cc(OC)cc(OC)c2)C3)cc1
Ki (gag-pol protease; enzyme activity, inhibitor): 2.6 nM

O=c1c2cc(Cl)ccc2[nH]c(=S)n1Cc1ccc(-c2nnn[nH]2)nc1
IC50 (KCNH2; ion current, inhibitor, patch clamp; pH 7.4): > 10000 nM

Cn1c(=O)n(CCCCN2CCC3(CC2)OCc2ccccc23)c2ccccc21
Ki (Sodium-dependent dopamine transporter (Slc6a3, Rattus norvegicus, UniProt P23977); ligand displacement, radioligand; cell membranes): 311 nM

COc1ccc(S(=O)(=O)N(CC(C)C)C[C@@H](O)[C@H](Cc2ccccc2)NC(=O)O[C@H]2CCC[C@@]23CCO[C@@H](c2cccc(OC)c2)C3)cc1
Ki (gag-pol protease; enzyme activity, inhibitor): 1080 nM

O=c1c2cc(Cl)ccc2[nH]c(=S)n1Cc1cccnc1
IC50 (KCNH2; ion current, inhibitor, patch clamp; pH 7.4): > 10000 nM

CCOC(=O)c1ccc(OC(=O)CCCCCN=C(N)N)cc1
IC50 (Kallikrein-14 (Homo sapiens, UniProt Q9P0G3); enzyme activity, inhibitor): 641 nM

CCOC(=O)N[C@@H](CCCNC(=N)N)C(=O)N[C@@H](CCC(N)=O)C(=O)N[C@@H](Cc1ccccc1)C(=O)N[C@@H](CCCNC(=N)N)C(=O)c1nc2ccccc2s1
Ki (F2; cell-free assay): > 10000 nM

COc1c2c(cc3c1-c1c(cc4c(c1OC)OCO4)C[C@H](C)[C@H](C)C3)OCO2
IC50 (CES1; enzyme activity, inhibitor): 1400 nM

CC1=C(O)C(=O)C=C2C1=CC=C1[C@@]2(C)CC[C@@]2(C)[C@@H]3C[C@](C)(C(=O)O)CC[C@]3(C)CC[C@]12C
Kd (Aldo-keto reductase family 1 member B10 (AKR1B10, Homo sapiens, UniProt O60218); binding, BLI): 2410 nM

COc1ccc(S(=O)(=O)N(CC(C)C)C[C@@H](O)[C@H](Cc2ccccc2)NC(=O)O[C@H]2CCC[C@]23CCO[C@H](c2ccccc2OC)C3)cc1
Ki (gag-pol protease; enzyme activity, inhibitor): 0.22 nM

C=CCc1ccc(O)c(-c2cc(CC=C)ccc2O)c1
IC50 (CES1; enzyme activity, inhibitor): 390 nM
